Data set [1] in a line: Cytotoxicity against human WHCO1 cells after 48 hrs by MTT assay. As to conditions: WHCO1, 48 h.
A short description of data set [2]: Ratio of cisplatin IC50 to compound IC50 for human WHCO1 cells after 48 hrs by MTT assay. A general note: Tetrazolium dyes change colour on reduction, which living cells bring about.
For a further data set, the system named is NIH3T3. The data set can be described thus: Cytotoxicity against mouse NIH/3T3 cells after 96 hrs by MTT assay. The class given is cell-based. As to conditions: for IC50: Mus musculus, NIH3T3, 96 h; for Activity: mouse, nih3t3, 96 h. The procedure, abridged: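 NIH3T3 fibroblasts kept in DMEM with 10% heat-inactivated FCS plus penicillin/streptomycin/amphotericin at 37 °C, 9% CO2. Seeded at 1000 cells/well overnight, then exposed to 0, 10, 100, 1 000 and 10 000 nM or vehicle (0.02% v/v) for 96 h.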

For data set [3], the system named is WHCO1. The data set can be described thus: Induction of apoptosis in human WHCO1 cells assessed as PARP cleavage at 5 to 10 uM after 6 to 48 hrs by MTT assay. As to conditions: in the assay text read “by Western blot analysis” for “by MTT assay”. The class given is functional, cell-based. The procedure, abridged:
(§1)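 Western blot of WHCO1 cells given varying concentrations for 6, 24 and 48 h, protein extracted at each time point. PARP cleavage to […] 85 kDa fragments taken as the apoptosis marker; c-Jun levels probed on the same blots.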

For data set [4], the system named is WHCO1. The data set can be described thus: Induction of apoptosis in human WHCO1 cells assessed as increase in c-jun level after 6 to 24 hrs by MTT assay. The format is functional, cell-based. As to conditions: in the assay text read “by Western blot analysis” for “by MTT assay”. The procedure, abridged:
as §1

For data set [5], the system named is WHCO1. The data set is described as follows: Induction of apoptosis in human WHCO1 cells assessed as PARP cleavage at 20 uM after 6 to 48 hrs by MTT assay. The class given is functional, cell-based. As to conditions: in the assay text read “by Western blot analysis” for “by MTT assay”. In short, it runs like this: as §1
Data set [6] is described as follows: Cytotoxicity against human WHCO1 cells after 24 hrs by MTT assay. The class given is functional, cell-based. As to conditions: WHCO1, 24 h.
Data set [7] in a line: Ratio of cisplatin IC50 to compound IC50 for human WHCO1 cells after 24 hrs by MTT assay. The format is functional.

As usually defined, the IC50 is the concentration needed to halve the response being measured. Read a low IC50 as greater potency in that assay.

Active and inactive are the calls of the source. The calls are words filed in the database; no cut-off is given here.

Molecule `CC1(C)CCC2=C(O1)C(=O)c1ccccc1C2=O` [ALPHA-LAPACHONE] gave an IC50 in data set [1] of 28.7 µM.

In turn, `O=C(C1=CC(=O)c2ccccc2C1=O)c1cccc(Cl)c1` returned an IC50 in data set [1] of 94.8 µM.

As to `Cc1cc(Cl)ccc1C(=O)C1=CC(=O)c2ccccc2C1=O`, the IC50 in data set [1] stood at 50.4 µM.

With `CC(O)C1=CC(=O)c2ccccc2C1=O` (stereo not given), it took 6.4 µM to reach half-maximal inhibition in data set [1] (IC50).

Molecule `O=C1C=C(Cc2ccccc2)C(=O)c2ccccc21` had an IC50 in data set [1] of 21.6 µM.

The molecule `CC1(C)CC2=C(O1)c1ccccc1C(=O)C2=O` [NOR-BETA-LAPACHONE] showed an IC50 in data set [1] of 2.4 µM. The “Ratio IC50” value in data set [2] turned out to be 7.

Molecule `O=C(C1=CC(=O)c2ccccc2C1=O)c1ccoc1` showed an IC50 in data set [1] of 96.9 µM.

`O=C1C=C(C(O)c2ccc(F)cc2)C(=O)c2ccccc21` (stereo not given): the IC50 was found to be 5.1 µM in data set [1] and 11.7 µM in the data set on NIH3T3. Besides, the “Ratio IC50” value in data set [2] amounted to 2.

In data set [1], `O=C1C=C(C(O)c2ccoc2)C(=O)c2ccccc21` (stereo not given) registered an IC50 of 10.9 µM. Further, the “Ratio IC50” value in data set [2] was found to be 2.

Molecule `O=C(CCc1ccccc1)C1=CC(=O)c2ccccc2C1=O` yielded an IC50 in data set [1] of 83.7 µM.

As to `O=C1C=C([C@@H](O)c2ccccc2)C(=O)c2ccccc21`, the IC50 in data set [1] is 3.8 µM. For the same molecule, the outcome in the data set with WHCO1 [3] was inactive. Moreover, in the data set with WHCO1 [4], the Activity result is “Dose-dependent effect”. In the data set with WHCO1 [5], the outcome was Active.

On to `Cc1cc(Cl)ccc1C(O)C1=CC(=O)c2ccccc2C1=O` (stereo not given), for which the IC50 in data set [1] came out at 3.4 µM; with NIH3T3, 7.4 µM. Besides, the “Ratio IC50” value in data set [2] is 2.

The molecule `CC1(C)CCC2=C(O1)c1ccccc1C(=O)C2=O` [LAPACHONE] yielded an IC50 in data set [1] of 1.6 µM. The “Ratio IC50” value in data set [2] is 10.

In data set [1], `CC(C)=CCC1=CC(=O)c2ccccc2C1=O` [DEOXYLAPACHOL] had an IC50 of 15 µM.

In the case of `CC(C)=CCC1=C(O)C(=O)c2ccccc2C1=O` [LAPACHOL], in data set [1], the IC50 came out at 24.1 µM.

Regarding `O=C1C=C(C(O)c2cccc(Cl)c2)C(=O)c2ccccc21` (stereo not given), in data set [1], the IC50 is 7.3 µM. Besides, the Activity entry with NIH3T3 is on record as “Non-toxic”. The “Ratio IC50” value in data set [2] is 2.

As to `O=C1C=C(c2ccccc2)C(=O)c2ccccc21`, in data set [1], inhibition was half-maximal at 11.7 µM (IC50). In addition, in data set [2], the “Ratio IC50” value is listed as 2.

For the molecule `CC(C)=CC(O)C1=CC(=O)c2ccccc2C1=O` (stereo not given), inhibition in data set [1] was half-maximal at 5.2 µM (IC50).

In the case of `CC1(C)OC2=C(CC1Br)C(=O)C(=O)c1ccccc12` (stereo not given), in data set [1], the IC50 amounted to 1.8 µM. Further, in data set [2], the “Ratio IC50” value is on record as 9.

Consider `O=C1C=C(C(O)c2ccc3ccccc3c2)C(=O)c2ccccc21` (stereo not given), for which, in data set [6], 2.4 µM corresponded to half-maximal inhibition (IC50). Also, the “Ratio IC50” value in data set [7] came to 2.

`O=C(C1=CC(=O)c2ccccc2C1=O)c1ccc(F)cc1` displayed an IC50 in data set [1] of 74.9 µM. This counts as double-digit micromolar.

Molecule `O=C(C1=CC(=O)c2ccccc2C1=O)c1ccc(Cl)cc1` had an IC50 in data set [1] of 72.9 µM.

On to `CC1(C)OC2=C(CC1O)C(=O)C(=O)c1ccccc12` (stereo not given), for which, in data set [1], the IC50 is 6.5 µM. The “Ratio IC50” value in data set [2] was 2.

In data set [1], `C=CC(O)C1=CC(=O)c2ccccc2C1=O` (stereo not given) displayed an IC50 of 4.3 µM.

As for `O=C(C1=CC(=O)c2ccccc2C1=O)c1cccc(F)c1`, the IC50 in data set [1] came out at 94.8 µM. Compared with the last molecule, the IC50 is about 22-fold higher.

As to `O=C1C=C(C(O)c2cccc(F)c2)C(=O)c2ccccc21` (stereo not given), the 50% inhibitory concentration (IC50) in data set [1] was determined as 5.5 µM; in the data set on NIH3T3, 82 µM. For the same molecule, the “Ratio IC50” value in data set [2] came out at 2.

As to `O=C1C=C(C(O)c2ccc(Cl)cc2)C(=O)c2ccccc21` (stereo not given), 3 µM corresponded to half-maximal inhibition in data set [1] (IC50). The Activity entry in the data set with NIH3T3 is recorded as “Non-toxic”. Besides, in data set [2], the “Ratio IC50” value is given as 2.

`O=C1C=C(C(O)c2ccccc2)C(=O)c2ccccc21` (racemic) showed an IC50 in data set [1] of 3.9 µM. In addition, the result in the data set with WHCO1 [3] was inactive. Further, the results for the Activity result in the data set with WHCO1 [4] and in the data set on NIH3T3 were “Dose-dependent effect” and “Non-toxic”, respectively. Further, in the data set with WHCO1 [5], the result was Active. Also, in data set [2], the “Ratio IC50” value is 11.

As to `O=C1C=C(C(O)CCc2ccccc2)C(=O)c2ccccc21` (stereo not given), in data set [1], the midpoint of inhibition, the IC50, lay at 4.8 µM. For the same molecule, the “Ratio IC50” value in data set [2] was 2.

In turn, `O=C1C=C([C@H](O)c2ccccc2)C(=O)c2ccccc21` yielded an IC50 in data set [1] of 4.3 µM. Besides, the result with WHCO1 [3] was inactive. For the same molecule, the Activity entry with WHCO1 [4] is “Dose-dependent effect”. In addition, the result with WHCO1 [5] was Active.

Molecule `O=C(C1=CC(=O)c2ccccc2C1=O)c1ccccc1` registered an IC50 in data set [1] of 63.4 µM. In other words, the double-digit micromolar range.

For the origin of these results see ChEMBL document CHEMBL2331249, “Cytotoxicity of lapachol, β-lapachone and related synthetic 1,4-naphthoquinones against oesophageal cancer cells” (Eur J Med Chem, 2013).
